hK5 inh – inhibitors of human kallikrein 5; recombinant hK5, fluorogenic AMC substrate cleavage; inhibition, % at 5 µM; actives 0.59% (n = 210,000); AID 873;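 active = inhibition of 40% or more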;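 also: 0% = enzyme controls without compound and 100% = no-enzyme blanks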
FXIa inh – blocks human coagulation factor XIa protease activity; AID 798; actives 0.14% (n = 220,000); purified FXIa, Boc-Glu-Ala-Arg-AMC fluorogenic substrate; inhibition, % at 5 µM; P03951;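 active = inhibition of at least 40%; inactive = inhibition below 40%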;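 also: fluorescence of freed AMC excited at 355 nm; 0% = enzyme without compound and 100% = no enzyme blank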
thrombin 1536 – blocks human thrombin protease activity. alpha-thrombin, Boc-VPR-AMC fluorogenic substrate cleavage. AID 1046. actives 0.26% (n = 220,000). inhibition, % at 5 µM. P00734;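 active = inhibition at or above 40%; inactive = inhibition below 40%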;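 also: 0% = enzyme with no compound and 100% = wells without enzyme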
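System: human alpha-thrombin protein; Compound dosing: one concentration per compound, 5 µM, with 0.2% DMSO; Timing: reaction at room temperature; Technique: AMC fluorescence, 355/460 nm; Controls: enzyme without compound as high, wells lacking enzyme as low.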
Wee1 stabilizer – human Wee1 degradation inhibition, primary screen; AID 1321; actives 1.2% (n = 220,000); HeLa Luc-Wee1K328M stability, luciferase luminescence; 100% = proteasome inhibitor MG132 effect; reporter increase, % at 5 µM;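 active = activation above the mean of all tested compounds plus 3 SD, set per screening run, cut at about 8.8% in these data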;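 also: cells exposed to compound for 20 h before luminescence read; 0% = DMSO alone and 100% = MG132 at 30 µM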
Target sequence (P30291 whole entry K328M): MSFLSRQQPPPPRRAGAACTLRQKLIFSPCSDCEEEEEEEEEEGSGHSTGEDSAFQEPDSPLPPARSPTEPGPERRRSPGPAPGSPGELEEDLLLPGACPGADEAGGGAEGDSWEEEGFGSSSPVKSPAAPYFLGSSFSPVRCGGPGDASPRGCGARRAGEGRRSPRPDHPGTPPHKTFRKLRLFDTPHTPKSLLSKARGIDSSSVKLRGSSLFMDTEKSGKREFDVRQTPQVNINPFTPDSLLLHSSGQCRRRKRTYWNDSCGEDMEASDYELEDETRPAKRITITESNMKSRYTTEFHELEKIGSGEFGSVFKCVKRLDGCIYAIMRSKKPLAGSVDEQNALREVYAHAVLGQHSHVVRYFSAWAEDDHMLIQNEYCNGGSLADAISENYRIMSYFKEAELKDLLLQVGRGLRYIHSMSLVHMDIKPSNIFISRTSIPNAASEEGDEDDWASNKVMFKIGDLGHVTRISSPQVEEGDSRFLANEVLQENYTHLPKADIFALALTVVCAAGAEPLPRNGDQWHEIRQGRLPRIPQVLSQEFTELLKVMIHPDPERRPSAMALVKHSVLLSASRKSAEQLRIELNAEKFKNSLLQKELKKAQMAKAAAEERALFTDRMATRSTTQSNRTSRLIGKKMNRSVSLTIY
Platelet DG rel – platelet dense granule release activity. human platelet-rich plasma, SFLLRN dense granule ATP release, luminescence. inhibition, %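 (compounds screened at 7.5 µM in platelet-rich plasma)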. actives 0.22% (n = 300,000);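 active = mean replicate score, as percent of positive control, at or above 50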
FXIIa inh – inhibitors of human coagulation factor XIIa; P00748; purified FXIIa, Boc-QGR-AMC fluorogenic substrate, 2 h; inhibition, % at 5 µM; actives 0.3% (n = 220,000); in the data active = inhibition above about 40%;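 also: 0% = enzyme with no compound and 100% = blank without enzyme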
Numbers without * were called inactive; nt = not tested or not shown. The list is not random: actives were taken first. Their share in the collection is about 1.8%.

SMILES	hK5 inh	FXIa inh	thrombin 1536	Wee1 stabilizer	Platelet DG rel	FXIIa inh
COc1cc(S(=O)(=O)N2CCOCC2)ccc1NC(=O)COC(=O)c1ccccn1	-13	2	70*	3	1	8
CCCOc1cccc(C(=O)N/N=C/c2ccoc2)c1	nt	nt	nt	nt	-6	nt
Cc1ccc(C)c(NCCC#N)c1	-7	-4	-10	-2	3	0
O=c1[nH]c(CN2CCN(Cc3ccccc3)CC2)nc2scc(-c3ccccc3)c12	0	1	1	0	6	9
Cn1c(=O)n(C)c2cc(S(=O)(=O)O)ccc21	-19	-2	-2	9.0*	-10	9
COc1cc(/C=c2\s/c(=C\C(=O)C(C)(C)C)[nH]c2=O)cc(OC)c1OC	47*	35	34	3	0	29
CC1CC(C)CN(C(=O)C(NS(=O)(=O)c2ccc(Br)s2)c2ccccc2)C1 (stereo not drawn)	-13	0	-6	7	2	0
COc1ccc(-c2nc(C#N)c(NCCN(C)C)o2)cc1	-9	6	0	9.1*	0	11
Cc1cccc(Cc2cnc(N3C(=N)SC(C)C3=O)s2)c1 (stereo not drawn)	-14	-5	3	9.6*	-1	13
Cc1ccc(NC(=O)C2CCN(S(C)(=O)=O)CC2)cc1	49*	13	9	0	-1	26
COc1ccc(NC(=O)C(Cl)=C(Cl)Cl)cn1	103*	32	-3	0	1	26
CN=c1scc(-c2ccccc2F)n1/N=C/c1ccc(O)c(O)c1O	-8	-4	-13	-2	77*	2
CNc1c(NS(=O)(=O)c2cc(Cl)ccc2OC)c(=O)oc2ccccc12	nt	nt	nt	nt	3	nt
COc1cc(C)c(S(=O)(=O)NCc2cccs2)cc1C	27	8	30	-2	1	108*
O=C(N/N=C/C=C\c1ccccc1)c1cnccn1	0	-1	2	4	-9	7
O=C(O)c1ccc(COc2ccccc2Cl)cc1	-7	2	1	9.1*	5	5
COc1ccc2oc(C(=O)c3ccccc3)c(N)c2c1	49*	15	26	1	1	28
COc1ccc(/C=C2\C(=O)c3ccccc3OC2c2ccccc2)cc1 (stereo not drawn)	7	6	6	10*	7	18
CC(O)/C=C/C1OC(=O)CC1Nc1ccc(C=O)cc1 (stereo not drawn)	3	4	0	11*	-4	13
COC(=O)c1cc(CSc2nnc(NC3CCCCC3)s2)oc1C	42*	6	17	0	2	22
CCn1cc2nc(SCC(=O)Nc3ccccc3F)n(Cc3ccccc3)c(=O)c2n1	nt	nt	nt	nt	17	nt
O=C(Cc1cccs1)Nc1nnc(CCc2ccccc2)s1	43*	41*	54*	0	1	15
CS(=O)(=O)c1ccc2nc(NC(=O)C3COc4ccccc4O3)sc2c1 (stereo not drawn)	156*	3	18	0	1	17
COc1cc([N+](=O)[O-])cc2sc(NC(C)=O)nc12	23	60*	39	9	9	27
COc1ccc(-c2noc(-c3ccc4c(c3)OCO4)n2)cc1	6	6	3	1	2	12
SMILES	hK5 inh	FXIa inh	thrombin 1536	Wee1 stabilizer	Platelet DG rel	FXIIa inh
Cc1ccc(O)c(/C=N/NC(=O)CN2CCCC2)c1	nt	nt	nt	nt	2	nt
CSc1nccc(Oc2ccccc2Cl)n1	nt	nt	nt	nt	-2	nt
Cc1ccccc1NC(=O)c1ccc(NC(=O)C2CC(=O)OC23CCCCC3)cc1 (stereo not drawn)	15	31	64*	1	2	17
O=C(Nc1ccc2c(c1)oc1ccccc12)N1CCOCC1	-13	42*	3	8	-8	13
Cc1cccc(C)c1NC(=O)c1cn(-c2ccccc2)nc1-c1ccccc1	-9	4	-2	4	-5	14
O=C(NCCSc1c[nH]c2ccccc12)c1c(F)cccc1F	1	3	-1	1	74*	9
Cc1ccc(NC(=O)CSCC(=O)N(C)CC(=O)Nc2cccc3ccccc23)cc1	nt	nt	nt	nt	-7	nt
CNC(=O)/C(C#N)=C/c1c(N(Cc2ccccc2)Cc2ccccc2)nc2c(C)cccn2c1=O	49*	10	25	-2	0	24
Cn1c(Cl)nc2ccccc21	-24	-2	-1	1	1	10
COc1ccc(-c2nnc(C)c3nocc23)cc1	nt	nt	nt	nt	5	nt
Cc1ccc2cc(C(c3nnnn3CC3CCCO3)N3CCc4ccccc4C3)c(=O)[nH]c2c1 (stereo not drawn)	-1	-2	-10	3	0	-4
CC(C)(C)NC(=O)C(Cc1ccccc1)NS(=O)(=O)c1ccc2c(c1)CCC(=O)N2 (stereo not drawn)	-8	-7	-2	3	-5	-10
Nc1ncnc2c1ncn2C1OC(CO)C(O)C1O (stereo not drawn)	0	-4	-4	-2	96*	7
O=C1c2ccccc2NC(c2ccc(F)cc2)N1Cc1ccco1 (stereo not drawn)	-55	-4	-4	4	-5	4
CCN(CC)CCOCCOC(=O)C1(c2ccccc2)CCCC1	nt	nt	nt	nt	-2	nt
COc1ccc(OCC(=O)N2CCC(n3nccc3NC(=O)C3CC3)CC2)cc1	nt	nt	nt	nt	-4	nt
Cc1sc(NC(=O)c2ccco2)c(CN2CCN(c3ccc(F)cc3)CC2)c1C	-16	30	2	6	6	57*
CC(C)Nc1nc(SC(C)C(=O)Nc2ccccc2)nc(N(C)C)n1 (stereo not drawn)	-9	-3	5	10*	0	3
Cc1ccc(NC(=O)NCc2ccccn2)cc1Cl	nt	nt	nt	nt	4	nt
CCOc1cc(NC(=S)NCCCN2CCOCC2)c(OCC)cc1NC(=O)c1cccs1	20	16	11	9.5*	4	28
Cc1ccc(-c2[nH]ncc2/C=N/n2c(COc3ccccc3)nc3ccccc3c2=O)cc1	-5	-3	-10	2	6	12
CC(=O)Nc1cccc(C(=O)Nc2ccccc2N2CCOCC2)c1	3	8	1	9.0*	4	7
CCCCCCN1C=CC(=C/C=C(\C#N)C(=O)OCC)C=C1	-4	3	7	-1	-1	16
CCN1CCN(C(=S)Nc2ccc([N+](=O)[O-])cc2)CC1	-4	-2	0	-1	8	9
CN(C)/C=C/C(=O)c1ccc(Cl)cc1	3	-8	-3	11*	-4	1

Source: PubChem BioAssay
